From ChEMBL document CHEMBL5653613 (Mol Cancer Ther, 2013)
The source made the active and inactive calls. The calls are words filed in the database; no cut-off is given here.

Key:
T47D [1] = experiment: Induction of apoptosis in human T47D cells assessed as rate of apoptotic cell death at 5 umol/L by annexin V/PI staining based flow cytometry relative to control; type: functional; conditions: dose 5 µmol/L; at 5 µM
T47D [2] = experiment: Inhibition of clonogenic growth in human T47D cells incubated for 10 days by Hema-3 staining based microscopy; type: functional, cell-based; conditions: dose 1-5 µmol/L, time 10.0 day
In short: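 Colonies were stained with Hema-3, photographed under a microscope with a CCD camera, counted in duplicate, and expressed as % of control. Results are shown from 1 of 2 experiments.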

ZR-75-1 [3] = experiment: Induction of apoptosis in human ZR-75-1 cells assessed as rate of apoptotic cell death at 5 umol/L by annexin V/PI staining based flow cytometry relative to control; type: functional; conditions: dose 5 µmol/L; at 5 µM
MCF7 [4] = experiment: Induction of apoptosis in human MCF7 cells assessed as rate of apoptotic cell death at 5 umol/L by annexin V/PI staining based flow cytometry relative to control; type: functional; conditions: dose 5 µmol/L; at 5 µM
T47D [5] = experiment: Induction of apoptosis in human T47D cells assessed as viable cells at 5 umol/L incubated for 3 days by Annexin V/PI staining based flow cytometry (reference value: 95.7 %); type: functional; conditions: 72 h, dose 5 µmol/L, time 3 day, read-out: Activity
T47D [6] = experiment: Induction of apoptosis in human T47D cells assessed as early cells at 5 umol/L incubated for 3 days by Annexin V/PI staining based flow cytometry (reference value: 0.8 %); type: functional; conditions: dose 5 µmol/L; time 3 day; at 5 µM
T47D [7] = experiment: Inhibition of cell growth of human T47D cells at 5 uM; type: functional, cell-based; conditions: time <= 48.0 hrs, TDE = time-dependent effect
T47D [8] = experiment: Induction of polyploidy in human T47D cells at 10 umol/L incubated for 72 hrs by microscopic analysis relative to control; type: functional; conditions: dose 10 µmol/L, at 10 µM
In short: (§1)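 Cells stained with Hema-3 and photographed under a light microscope with CCD camera. Polyploid cells scored as percent of the population.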

MCF7 [9] = experiment: Induction of polyploidy in human MCF7 cells at 5 to 10 umol/L incubated for 72 hrs by microscopic analysis relative to control; type: functional; conditions: dose 5-10 µmol/L, at 5 to 10 µM; in short: as §1
MCF7 [10] = experiment: Induction of polyploidy in human MCF7 cells at 5 umol/L by microscopic analysis; type: functional, cell-based; conditions: dose 5.0 µmol/L, time 72.0 hrs, TDE = time-dependent effect
T47D [11] = experiment: Induction of polyploidy in human T47D cells at 5 uM incubated for 72 hrs by microscopic analysis; type: functional, cell-based; in short: as §1
T47D [12] = experiment: Induction of polyploidy in human T47D cells with RON-/- at 5 umol/L incubated for 72 hrs by microscopic analysis; type: functional, cell-based; conditions: dose 5.0 µmol/L
In short: (§2)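 Cells (2 106 per 60-mm dish) transiently transfected for 48 hours with 1 nmol/L scrambled or RON-specific siRNA, with knockdown confirmed by anti-RON Western blot. […] Polyploidy monitored and photographed by microscopy, with untransfected and scrambled-siRNA cells as comparators.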

T47D [13] = experiment: Induction of polyploidy in human T47D cells with RON-/- at 5 umol/L incubated for 72 hrs by microscopic analysis (reference value: 83.5 %); type: functional; conditions: dose 5 µmol/L, at 5 µM; in short: as §2
T47D [14] = experiment: Induction of cell death of human T47D cells with RON-/- at 5 umol/L incubated for 72 hrs followed by media replacement without compound measured upto 10 days by microscopic analysis; type: functional, cell-based; conditions: dose 5.0 µmol/L
ZR-75-1 [15] = experiment: Induction of cell death of human ZR-75-1 cells with RON-/- at 5 umol/L incubated for 72 hrs followed by media replacement without compound measured upto 10 days by microscopic analysis; type: functional, cell-based; conditions: dose 5.0 µmol/L
MCF7 [16] = experiment: Induction of polyploidy in human MCF7 cells assessed as cells with 8N chromosome contents at 5 uM incubated for 24 hrs by PI staining based flow cytometry (reference value: 0); type: functional
MCF7 [17] = experiment: Induction of polyploidy in human MCF7 cells assessed as cells with 2N chromosome contents at 5 uM incubated for 48 hrs by PI staining based flow cytometry (reference value: 52); type: functional
MCF7 [18] = experiment: Induction of polyploidy in human MCF7 cells assessed as cells with 2N chromosome contents at 5 uM incubated for 72 hrs by PI staining based flow cytometry (reference value: 52); type: functional
T47D [19] = experiment: Induction of polyploidy in human T47D cells assessed as cells with 2N chromosome contents at 5 uM incubated for 72 hrs by PI staining based flow cytometry (reference value: 48); type: functional
T47D [20] = experiment: Induction of polyploidy in human T47D cells assessed as cells with 8N chromosome contents at 5 uM incubated for 72 hrs by PI staining based flow cytometry (reference value: 0); type: functional
T47D [21] = experiment: Induction of polyploidy in human T47D cells assessed as cells with 16N chromosome contents at 5 uM incubated for 72 hrs by PI staining based flow cytometry (reference value: 0); type: functional
ZR-75-1 [22] = experiment: Induction of polyploidy in human ZR-75-1 cells assessed as cells with 4N chromosome contents at 5 uM incubated for 48 hrs by PI staining based flow cytometry (reference value: 35); type: functional
ZR-75-1 [23] = experiment: Induction of polyploidy in human ZR-75-1 cells assessed as cells with 8N chromosome contents at 5 uM incubated for 48 hrs by PI staining based flow cytometry (reference value: 0); type: functional
ZR-75-1 [24] = experiment: Induction of polyploidy in human ZR-75-1 cells assessed as cells with 16N chromosome contents at 5 uM incubated for 48 hrs by PI staining based flow cytometry (reference value: 0); type: functional
ZR-75-1 [25] = experiment: Induction of polyploidy in human ZR-75-1 cells assessed as cells with 4N chromosome contents at 5 uM incubated for 72 hrs by PI staining based flow cytometry (reference value: 35); type: functional
T47D [26] = experiment: Disruption of microtubule dynamics in human T47D cells assessed as absence of functional bipolar spindle assembly at 5 umol/L incubated for 24 hrs by immunofluorescence staining based analysis; type: cell-based; conditions: dose 5.0 µmol/L
In short: (§3)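 T-47D cells (1 × 10^6/dish) in RPMI-1640 with 5% FBS were treated with or without 5 µmol/L for 24, 48 and 72 h. Cells were fixed in cold acetone and stained with mouse anti-α-tubulin or anti-γ-tubulin, then an FITC anti-mouse IgG secondary, plus DAPI. Fluorescence microscopy, 200× magnification.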

T47D [27] = experiment: Disruption of microtubule dynamics in human T47D cells assessed as lack of metaphase equatorial alignment at 5 umol/L incubated for 24 hrs by immunofluorescence staining based analysis; type: functional, cell-based; conditions: dose 5.0 µmol/L; in short: as §3
T47D [28] = experiment: Induction of cell cycle arrest at cytokinesis in human T47D cells at 5 umol/L preincubated for 24 hrs followed by extensive compound washout and subsequent culturing in compound-free media measured upto 120 mins by immunofluorescence staining based analysis; type: functional; conditions: dose 5.0 µmol/L
In short: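 T-47D cells were treated at 37°C with 5 µmol/L for 24 h, washed extensively, then cultured in DMEM with 10% FBS for 30, 60 and 120 min. α- and γ-tubulin were detected by immunofluorescence with DAPI, imaged at 400×. The control was a 24 h preincubation with 5 µmol/L RO-3306. One of 2 experiments.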

[29] = (§4) Effect on paclitaxel resistance in human T47D cells with compound-induced polyploidy assessed as change in paclitaxel-induced cytotoxicity by measuring increase in paclitaxel IC50 at 5 umol/L preincubated for 72 hrs followed by compound washout and subsequent paclitaxel treatment for 72 hrs by MTS assay; type: functional, cell-based
[30] = as §4, with “bleomycin” for “paclitaxel”, “ZR-75-1” for “T47D”, “bleomycin-induced” for “paclitaxel-induced”; type: functional, cell-based
[31] = as §4, with “cisplatin” for “paclitaxel”, “ZR-75-1” for “T47D”, “cisplatin-induced” for “paclitaxel-induced”; type: functional, cell-based

CCOc1ccn(-c2ccc(F)cc2)c(=O)c1C(=O)Nc1ccc(Oc2ccnc(N)c2Cl)c(F)c1 [BMS-777607]
Activity (T47D [1]): 10.3%
inhibition (T47D [2]): Dose-Dependent Effect
Activity (ZR-75-1 [3]): 9.7%
Activity (MCF7 [4]): 2.2%
viability at 5 µM (T47D [5]): 87.3%
Activity (T47D [6]): 2.2%
inhibition (T47D [7]): Tde
Activity (T47D [8]): 86%
Activity (MCF7 [9]): 36%
Activity (MCF7 [10]): Tde
Activity (T47D [11]): Active
Activity (T47D [12]): Active
Activity (T47D [13]): 79.4%
Activity (T47D [14]): inactive
Activity (ZR-75-1 [15]): inactive
Activity (MCF7 [16]): 14
Activity (MCF7 [17]): 12
Activity (MCF7 [18]): 12
Activity (T47D [19]): 7.5
Activity (T47D [20]): 21
Activity (T47D [21]): 18.5
Activity (ZR-75-1 [22]): 12
Activity (ZR-75-1 [23]): 20
Activity (ZR-75-1 [24]): 32
Activity (ZR-75-1 [25]): 12
Activity (T47D [26]): Active
Activity (T47D [27]): Active
Activity (T47D [28]): Active
IC50 [29]: 31.6 nM
IC50 [30]: 2260 nM
IC50 [31]: 3.4 nM
